In ChEMBL document CHEMBL1134486, “Synthesis and biological evaluation of purine-containing butenolides” (J Med Chem, 2001):

Target: T1, Adenosine deaminase (Bos taurus) (UniProt P56658)
T1 sequence (whole entry): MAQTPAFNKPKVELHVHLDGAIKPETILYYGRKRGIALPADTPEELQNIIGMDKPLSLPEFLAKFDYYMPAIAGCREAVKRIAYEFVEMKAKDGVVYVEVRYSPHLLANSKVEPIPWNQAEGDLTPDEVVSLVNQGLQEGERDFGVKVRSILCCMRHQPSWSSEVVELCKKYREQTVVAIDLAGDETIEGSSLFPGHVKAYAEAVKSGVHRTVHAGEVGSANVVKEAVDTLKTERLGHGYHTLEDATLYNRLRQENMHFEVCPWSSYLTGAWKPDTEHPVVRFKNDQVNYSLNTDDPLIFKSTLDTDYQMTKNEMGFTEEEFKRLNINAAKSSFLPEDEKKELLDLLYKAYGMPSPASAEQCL
Experiment: Relative Vmax value of the compound
Method in brief: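 Deamination rates followed with calf mucosal ADA (EC 3.5.4.4) in buffer solutions; Km and Vmax relative to adenosine as substrate; inhibition (Ki) assessed with adenosine as substrate.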

SMILES: Nc1ncnc2c1ncn2[C@@H]1O[C@H](CO)[C@@H](O)[C@H]1O
- Relative Vmax: 1
